Experimental data: ChEMBL document CHEMBL5244266, “Nitrogen-containing naringenin derivatives for reversing multidrug resistance in cancer” (Bioorg Med Chem, 2020)

Legend:
L5178Y [1] = experiment: Cytotoxicity against parental mouse L5178Y cells assessed as inhibition of cell growth incubated for 24 hrs by MTT assay; type: functional, cell-based
In short: (§1)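 L5178Y parental and human ABCB1 retrovirus-transfected lines were grown in McCoy's 5A with 10% heat-inactivated horse serum, and the MDR line was kept under colchicine 60 ng/mL. Cells were seeded at 1×10^4/well and given 2-fold dilutions from 100 μM maximum, in duplicate, for 24 h. MTT was added for 4 h, then SDS/HCl overnight at 37 °C, with OD read at 550 nm (ref 630 nm). Growth inhibition was computed against cell and medium controls, and IC50 came from curve fitting (mean ± SD).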

L5178Y [2] = experiment: Cytotoxicity against multi-drug resistant mouse L5178Y cells transfected with ABCB1 gene assessed as inhibition of cell growth incubated for 24 hrs by MTT assay; type: functional, cell-based; in short: as §1
L5178Y [3] = experiment: Modulation of P-glycoprotein mediated Rhodamine-123 efflux in multi-drug resistant mouse L5178Y cells tranfected with ABCB1 gene assessed as fluorescence activity ratio at 2 uM preincubated for 10 mins followed by rhodamine-123 addition and measured after 20 mins by flow cytometric analysis (reference value: 1.01); type: cell-based; conditions: filed as modulator, time 30.0 min
In short: (§2)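 Cells were held in serum-free McCoy's 5A with compound at 2.0 or 20 μM, verapamil 20 μM as positive control and DMSO 2% as solvent control, for 10 min at room temperature. R123 was then added (5.2 μM final) for 20 min at 37 °C, followed by two washes into PBS and flow cytometry (FL-1 mean fluorescence). FAR = (MDR treated/untreated FL-1) divided by (PAR treated/untreated FL-1).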

L5178Y [4] = experiment: Synergistic cytotoxicity against multi-drug resistant mouse L5178Y cells transfected with ABCB1 gene assessed as combination index measured after 48 hrs in the presence of doxorubicin by MTT assay; type: functional
In short: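 This was a fixed-ratio checkerboard in L5178Y-MDR cells, with doxorubicin diluted from 14.7 to 0.1 μM against serial dilutions of the modulator. Cells were seeded at 2×10^5/mL, incubated 48 h, and read by MTT. Each curve was fitted linearly to the Chou–Talalay median-effect equation, keeping only fits with r > 0.90. CI at 50% inhibition is given as the mean ± SD of three CI values from different drug ratios.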

L5178Y [5] = experiment: Modulation of P-glycoprotein mediated Rhodamine-123 efflux in multi-drug resistant mouse L5178Y cells tranfected with ABCB1 gene assessed as fluorescence activity ratio by measuring fold change at 20 uM preincubated for 10 mins followed by rhodamine-123 addition and measured after 20 mins by flow cytometric analysis relative to verapamil; type: cell-based; conditions: filed as modulator, time 30.0 min; in short: as §2
L5178Y [6] = experiment: Modulation of P-glycoprotein mediated Rhodamine-123 efflux in multi-drug resistant mouse L5178Y cells tranfected with ABCB1 gene assessed as fluorescence activity ratio by measuring fold change at 2 uM preincubated for 10 mins followed by rhodamine-123 addition and measured after 20 mins by flow cytometric analysis relative to verapamil; type: cell-based; conditions: filed as modulator, time 30.0 min; in short: as §2

Compound | IC50 (L5178Y [1]) [µM] | IC50 (L5178Y [2]) [µM] | Ratio (L5178Y [3]) | CI (L5178Y [4]) | fold change (FC) (L5178Y [5]) | fold change (FC) (L5178Y [6])
COc1cccc(/C=N/N=C2\C[C@@H](c3ccc(O)cc3)Oc3cc(OC)cc(O)c32)c1 | ≥ 11.3 | ≥ 11.3 | 0.78 | – | – | –
COc1cc(O)c2c(c1)O[C@H](c1ccc(O)cc1)C/C2=N\N | ≥ 11.3 | ≥ 11.3 | 1.26 | – | – | –
COc1cc(O)c2c(c1)O[C@H](c1ccc(OCC3CO3)cc1)CC2=O (stereo partly drawn) | ≥ 11.3 | ≥ 11.3 | 1.17 | – | – | –
COc1ccc([C@@H]2C/C(=N\NC(=O)c3ccc(N)cc3)c3c(O)cc(OC)cc3O2)cc1 | 3.9 | 1.3 | 1.32 | – | – | –
Oc1ccc([C@@H]2C/C(=N\Nc3ccccc3)c3c(O)cc(O)cc3O2)cc1 | ≥ 11.3 | ≥ 11.3 | 1.16 | – | – | –
Cn1cccc1/C=N/N=C1\C[C@@H](c2ccc(O)cc2)Oc2cc(O)cc(O)c21 | ≥ 11.3 | ≥ 11.3 | 0.64 | – | – | –
COc1cc(O)c2c(c1)O[C@H](c1ccc(O)cc1)C/C2=N\NC(=O)c1ccc(N)cc1 | ≥ 11.3 | ≥ 11.3 | 0.96 | – | – | –
O=C(Cc1c[nH]c2ccccc12)N/N=C1\C[C@@H](c2ccc(O)cc2)Oc2cc(O)cc(O)c21 | ≥ 11.3 | ≥ 11.3 | 1 | – | – | –
COc1ccc([C@@H]2C/C(=N\Nc3ccccc3)c3c(O)cc(OC)cc3O2)cc1 | ≥ 11.3 | ≥ 11.3 | 1.8 | – | – | –
COc1cc(O)c2c(c1)O[C@H](c1ccc(O)cc1)C/C2=N\NC(=O)Cc1c[nH]c2ccccc12 | ≥ 11.3 | ≥ 11.3 | 1.12 | – | – | –
COc1cc(O)c2c(c1)O[C@H](c1ccc(O)cc1)CC2=O [SAKURANETIN] | ≥ 11.3 | ≥ 11.3 | 1.06 | – | – | –
COc1cc(O)c2c(c1)O[C@H](c1ccc(O)cc1)C/C2=N\NC(=O)c1cccs1 | 9.4 | 12 | 1.39 | – | – | –
N/N=C1\C[C@@H](c2ccc(O)cc2)Oc2cc(O)cc(O)c21 | ≥ 11.3 | ≥ 11.3 | 0.72 | – | – | –
COC(=O)C1CCN(CC(O)COc2ccc([C@@H]3CC(=O)c4c(O)cc(OC)cc4O3)cc2)CC1 (stereo partly drawn) | ≥ 11.3 | ≥ 11.3 | 8.01 | – | – | –
O=C(N/N=C1\C[C@@H](c2ccc(O)cc2)Oc2cc(O)cc(O)c21)c1cccs1 (stereo in doubt) | ≥ 11.3 | ≥ 11.3 | 0.92 | – | – | –
COc1cc(O)c2c(c1)O[C@H](c1ccc(O)cc1)C/C2=N\NC(=O)OCc1ccccc1 | ≥ 11.3 | ≥ 11.3 | 4.14 | 0.638 | 7 | –
Oc1ccc([C@@H]2C/C(=N\N=C\c3c[nH]c4ccccc34)c3c(O)cc(O)cc3O2)cc1 | ≥ 11.3 | ≥ 11.3 | 0.95 | – | – | –
COc1cc(O)c2c(c1)O[C@H](c1ccc(OCC(O)CSc3ccccc3)cc1)CC2=O (stereo partly drawn) | ≥ 11.3 | ≥ 11.3 | 0.92 | – | – | –
COc1cc(O)c2c(c1)O[C@H](c1ccc(OCC(O)Cc3c[nH]c4ccccc34)cc1)CC2=O (stereo partly drawn) | ≥ 11.3 | ≥ 11.3 | 0.86 | – | – | –
COc1ccc([C@@H]2CC(=O)c3c(O)cc(OC)cc3O2)cc1 | ≥ 11.3 | ≥ 11.3 | 1.03 | – | – | –

Compound | IC50 (L5178Y [1]) [µM] | IC50 (L5178Y [2]) [µM] | Ratio (L5178Y [3]) | CI (L5178Y [4]) | fold change (FC) (L5178Y [5]) | fold change (FC) (L5178Y [6])
COc1cc(O)c2c(c1)O[C@H](c1ccc(O)cc1)C/C2=N\NC(=O)c1ccc(C(F)(F)F)cc1 | ≥ 11.3 | ≥ 11.3 | 0.83 | – | – | –
Oc1ccc([C@@H]2C/C(=N\Nc3cnccn3)c3c(O)cc(O)cc3O2)cc1 | ≥ 11.3 | ≥ 11.3 | 1.65 | – | – | –
COc1cc(O)c2c(c1)O[C@H](c1ccc(O)cc1)C/C2=N\Nc1ccccc1 | ≥ 11.3 | ≥ 11.3 | 1.16 | – | – | –
O=C(N/N=C1\C[C@@H](c2ccc(O)cc2)Oc2cc(O)cc(O)c21)c1ccco1 (stereo in doubt) | ≥ 11.3 | ≥ 11.3 | 0.86 | – | – | –
COc1cc(O)c2c(c1)O[C@H](c1ccc(OCC(O)CNC3CCN(Cc4ccccc4)CC3)cc1)CC2=O (stereo partly drawn) | ≥ 11.3 | ≥ 11.3 | 18.7 | 0.108 | 6 | 2
COc1cc(O)c2c(c1)O[C@H](c1ccc(O)cc1)C/C2=N\NC(=O)c1ccco1 | ≥ 11.3 | ≥ 11.3 | 1.28 | – | – | –
COc1ccc([C@@H]2C/C(=N\Nc3ccc(Br)cn3)c3c(O)cc(OC)cc3O2)cc1 | 8 | 10.7 | 10.7 | – | – | –
Oc1ccc([C@@H]2C/C(=N\Nc3ccc(Br)cn3)c3c(O)cc(O)cc3O2)cc1 | ≥ 11.3 | ≥ 11.3 | 1.08 | – | – | –
O=C(N/N=C1\C[C@@H](c2ccc(O)cc2)Oc2cc(O)cc(O)c21)OCc1ccccc1 | ≥ 11.3 | ≥ 11.3 | 0.76 | – | – | –
COc1ccc([C@@H]2C/C(=N\NC(=O)Cc3c[nH]c4ccccc34)c3c(O)cc(OC)cc3O2)cc1 | 8.6 | 7.5 | 2.47 | – | – | –
COc1ccc([C@@H]2C/C(=N\N)c3c(O)cc(OC)cc3O2)cc1 | ≥ 11.3 | ≥ 11.3 | 0.85 | – | – | –
COc1ccc([C@@H]2C/C(=N\NC(=O)OCc3ccccc3)c3c(O)cc(OC)cc3O2)cc1 | > 100 | 7.2 | 0.94 | 0.445 | – | –
O=C1C[C@@H](c2ccc(O)cc2)Oc2cc(O)cc(O)c21 [NARINGENIN] | ≥ 11.3 | ≥ 11.3 | 0.72 | – | – | –
COc1cc(O)c2c(c1)O[C@H](c1ccc(OCC(O)CN3CCCCC3)cc1)CC2=O (stereo partly drawn) | 9.3 | 17.4 | 3.08 | – | – | –
COc1cc(O)c2c(c1)O[C@H](c1ccc(OCC(O)CCl)cc1)CC2=O (stereo partly drawn) | ≥ 11.3 | ≥ 11.3 | 1.33 | – | – | –
COc1ccc([C@@H]2C/C(=N\NC(=O)c3ccco3)c3c(O)cc(OC)cc3O2)cc1 | 2.7 | 3.4 | 2.24 | – | – | –
CN(C)C(=S)N/N=C1\C[C@@H](c2ccc(O)cc2)Oc2cc(O)cc(O)c21 | ≥ 11.3 | ≥ 11.3 | 2.17 | – | – | –
COc1cc(O)c2c(c1)O[C@H](c1ccc(O)cc1)C/C2=N\Nc1ccc(Br)cn1 | 4.3 | 12.7 | 2.1 | – | – | –
CCN(CC)CC(O)COc1ccc([C@@H]2CC(=O)c3c(O)cc(OC)cc3O2)cc1 (stereo partly drawn) | ≥ 11.3 | ≥ 11.3 | 4.06 | – | – | –
